One may read the IC50 as the concentration that gives 50% inhibition. A lower IC50 goes with higher potency. Broadly, the EC50 is the concentration giving half of the maximal effect. The term CC50 denotes the concentration that lowers cell viability or growth by half. Lower therefore signals greater toxicity to the cells. For orientation: solubility means the dissolved amount per volume that the medium holds. The low end stands for a poorly soluble substance, the high end for a readily soluble substance. Usually Cmax stands for the peak of the concentration-time curve. The term Tmax denotes the time at which the peak concentration occurs. A word on the half-life: it is the time needed for the level to fall by half in the phase considered. Read a low half-life as fast loss. By AUC is commonly meant the area under the concentration-time curve, a measure of exposure. A low value points to low exposure. One may read the MRT as a mean duration of stay, worked out from the concentration-time curve. What is called bioavailability is dose-corrected exposure relative to a reference, in per cent. High values mean much systemic uptake, low ones little systemic uptake.

For data set [1], the target named is CYP2D6 (Homo sapiens, UniProt P10635). The experiment in a line: Cytochrome P450 inhibition assay, CYP2D6. In kind it is in vitro ADME.
CYP2D6, sequence (P10635 whole entry): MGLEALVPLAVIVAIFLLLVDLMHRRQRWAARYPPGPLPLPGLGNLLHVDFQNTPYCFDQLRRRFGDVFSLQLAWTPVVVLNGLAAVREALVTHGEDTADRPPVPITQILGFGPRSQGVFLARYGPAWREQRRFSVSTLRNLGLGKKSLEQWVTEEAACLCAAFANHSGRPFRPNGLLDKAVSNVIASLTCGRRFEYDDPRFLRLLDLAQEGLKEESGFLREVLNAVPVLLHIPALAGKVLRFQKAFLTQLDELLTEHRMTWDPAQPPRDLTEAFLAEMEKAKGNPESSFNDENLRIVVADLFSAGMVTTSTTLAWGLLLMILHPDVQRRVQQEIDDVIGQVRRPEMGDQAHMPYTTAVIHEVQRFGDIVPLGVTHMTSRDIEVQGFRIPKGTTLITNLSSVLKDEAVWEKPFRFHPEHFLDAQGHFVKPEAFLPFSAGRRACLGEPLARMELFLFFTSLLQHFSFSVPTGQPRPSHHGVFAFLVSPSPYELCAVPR
The nature of data set [2]: Acute toxicity assay. The settings on record: single intragastric administration of 1.2 g/kg. In kind it is in vivo, ICR mice. The method in brief:
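ICR mice, 24–28 g, aged 5–6 weeks (4 male, 4 female), were randomised into 4 groups. Test compound was given as a single intragastric dose. Body weight, behaviour and coat colour were followed for 14 days. Mice were then euthanised, and kidney, lung, spleen, liver, heart and brain were HE-stained for histology.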

Data set [3] has as its system K103N, L100I, E138K, Y181C, and K103N + Y181C. The experiment in a line: Anti-HIV-1 efficacy against mutant panel. In kind it is cell-based. Particulars: Human immunodeficiency virus 1, read-out: EC50 value range. The gist of the method: (§1)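 MT-4 cells were infected with HIV-1 RT mutant strains. EC50 was the concentration giving 50% protection against viral cytopathicity, averaged from at least three independent experiments. Cytotoxicity in mock-infected cultures was read by MTT.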

A short description of data set [4]: Cytotoxicity in mock-infected MT-4 cell cultures. Format: cell-based. The settings on record: human, mock-infected MT-4 cells.
The subject of data set [5] is HIV-1 mutant Y188L. The experiment in a line: Anti-HIV-1 efficacy against mutant Y188L in MT-4 cells. Format: cell-based. Particulars: Human immunodeficiency virus 1, MT4, read-out: EC50 Y188L. The gist of the method:
as §1

The subject of data set [6] is HIV-1 mutant L100I. The experiment in a line: Anti-HIV-1 efficacy against mutant L100I in MT-4 cells. Particulars: Human immunodeficiency virus 1, MT4, read-out: EC50 L100I. In kind it is cell-based. The method in brief:
as §1

The target in data set [7] is T1, CYP1A2 (Homo sapiens, UniProt P05177).
T1 sequence (P05177 1-516): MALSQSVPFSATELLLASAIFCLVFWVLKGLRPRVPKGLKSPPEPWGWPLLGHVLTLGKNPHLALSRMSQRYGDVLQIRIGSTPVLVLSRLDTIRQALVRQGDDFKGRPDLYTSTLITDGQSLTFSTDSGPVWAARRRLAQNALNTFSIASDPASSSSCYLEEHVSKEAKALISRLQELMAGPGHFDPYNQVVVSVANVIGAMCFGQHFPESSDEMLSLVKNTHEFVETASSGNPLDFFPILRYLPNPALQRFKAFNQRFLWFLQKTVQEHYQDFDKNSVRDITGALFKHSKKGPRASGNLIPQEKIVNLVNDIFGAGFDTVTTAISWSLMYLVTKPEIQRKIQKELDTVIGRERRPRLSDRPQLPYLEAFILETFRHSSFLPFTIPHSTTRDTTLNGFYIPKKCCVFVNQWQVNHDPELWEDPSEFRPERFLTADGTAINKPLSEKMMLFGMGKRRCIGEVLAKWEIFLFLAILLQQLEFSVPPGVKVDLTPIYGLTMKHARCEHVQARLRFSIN
The experiment in a line: Cytochrome P450 inhibition assay, CYP1A2. Format: in vitro ADME.

Data set [8] deals with CYP2C9 (Homo sapiens, UniProt P11712). The experiment in a line: Cytochrome P450 inhibition assay, CYP2C9. Format: in vitro ADME.
CYP2C9, sequence (P11712 whole entry): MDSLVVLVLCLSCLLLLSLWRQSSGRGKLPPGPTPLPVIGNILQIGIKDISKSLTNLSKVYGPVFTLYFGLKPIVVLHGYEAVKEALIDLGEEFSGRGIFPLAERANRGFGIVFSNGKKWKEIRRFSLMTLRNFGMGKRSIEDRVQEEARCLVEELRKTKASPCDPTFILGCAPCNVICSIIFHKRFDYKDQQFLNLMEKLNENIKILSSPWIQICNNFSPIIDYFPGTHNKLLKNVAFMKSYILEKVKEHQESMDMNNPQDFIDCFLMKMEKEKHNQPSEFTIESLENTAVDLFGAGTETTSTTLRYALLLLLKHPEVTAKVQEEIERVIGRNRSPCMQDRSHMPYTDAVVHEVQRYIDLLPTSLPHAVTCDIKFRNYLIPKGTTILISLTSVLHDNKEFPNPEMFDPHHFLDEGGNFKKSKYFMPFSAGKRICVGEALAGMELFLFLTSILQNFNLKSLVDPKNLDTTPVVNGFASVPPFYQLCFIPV
Data set [9] has as its system HIV-1 mutant Y181C. The experiment in a line: Anti-HIV-1 efficacy against mutant Y181C in MT-4 cells. Format: cell-based. Particulars: Human immunodeficiency virus 1, MT4, read-out: EC50 Y181C. The method in brief: as §1
Data set [10] has as its target CYP2C19 (Homo sapiens, UniProt P33261). The experiment in a line: biochemical.
In data set [11] the test system is HIV-1 mutant K103N. Briefly: Anti-HIV-1 efficacy against mutant K103N in MT-4 cells. Format: cell-based. The settings on record: Human immunodeficiency virus 1, MT4, read-out: EC50 K103N. The method in brief:
as §1

Data set [12] is described as follows: Aqueous solubility. Format: physicochemical.
The target in data set [13] is WT HIV-1 RT (Human immunodeficiency virus type 1 group M subtype B, UniProt P03366). Briefly: Inhibition of WT HIV-1 RT. In kind it is biochemical.
The nature of data set [14]: PK study in Sprague-Dawley rats. Format: in vivo. Particulars: rat, plasma. The method in brief:
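Six SD rats, 180–220 g, were fasted 12 h and randomised into an intravenous arm (1 mg/kg) and an intragastric arm. Blood was drawn from pre-dose to 720 min into heparin, and plasma was stored at −80 °C. Plasma was precipitated with acetonitrile, dried under nitrogen, reconstituted and assayed by HPLC-MS/MS. PK parameters and bioavailability came from concentration–time data.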

In data set [15] the test system is WT HIV-1. The experiment in a line: Anti-HIV-1 activity in MT-4 cells infected with HIV-1. In kind it is cell-based.
Data set [16] concerns HIV-1 mutant K103N + Y181C. The experiment in a line: Anti-HIV-1 efficacy against mutant K103N + Y181C in MT-4 cells. In kind it is cell-based. The settings on record: Human immunodeficiency virus 1, MT4, read-out: EC50 K103N + Y181C. The method in brief: as §1
Data set [17] has as its target CYP3A4 (Homo sapiens, UniProt P08684). The experiment in a line: Cytochrome P450 inhibition assay, CYP3A4. Format: in vitro ADME.
Data set [18] concerns HIV-1 mutant E138K. Briefly: Anti-HIV-1 efficacy against mutant E138K in MT-4 cells. Particulars: Human immunodeficiency virus 1, MT4, read-out: EC50 E138K. Format: cell-based. The method in brief: as §1
The target of data set [19] is hERG potassium channels (Homo sapiens, UniProt Q12809). Briefly: hERG channel Qpatch assay in CHO-hERG cells. In kind it is cell-based. Background: hERG is a cardiac potassium channel; its block is linked to QT prolongation.
hERG potassium channels, sequence (Q12809 whole entry): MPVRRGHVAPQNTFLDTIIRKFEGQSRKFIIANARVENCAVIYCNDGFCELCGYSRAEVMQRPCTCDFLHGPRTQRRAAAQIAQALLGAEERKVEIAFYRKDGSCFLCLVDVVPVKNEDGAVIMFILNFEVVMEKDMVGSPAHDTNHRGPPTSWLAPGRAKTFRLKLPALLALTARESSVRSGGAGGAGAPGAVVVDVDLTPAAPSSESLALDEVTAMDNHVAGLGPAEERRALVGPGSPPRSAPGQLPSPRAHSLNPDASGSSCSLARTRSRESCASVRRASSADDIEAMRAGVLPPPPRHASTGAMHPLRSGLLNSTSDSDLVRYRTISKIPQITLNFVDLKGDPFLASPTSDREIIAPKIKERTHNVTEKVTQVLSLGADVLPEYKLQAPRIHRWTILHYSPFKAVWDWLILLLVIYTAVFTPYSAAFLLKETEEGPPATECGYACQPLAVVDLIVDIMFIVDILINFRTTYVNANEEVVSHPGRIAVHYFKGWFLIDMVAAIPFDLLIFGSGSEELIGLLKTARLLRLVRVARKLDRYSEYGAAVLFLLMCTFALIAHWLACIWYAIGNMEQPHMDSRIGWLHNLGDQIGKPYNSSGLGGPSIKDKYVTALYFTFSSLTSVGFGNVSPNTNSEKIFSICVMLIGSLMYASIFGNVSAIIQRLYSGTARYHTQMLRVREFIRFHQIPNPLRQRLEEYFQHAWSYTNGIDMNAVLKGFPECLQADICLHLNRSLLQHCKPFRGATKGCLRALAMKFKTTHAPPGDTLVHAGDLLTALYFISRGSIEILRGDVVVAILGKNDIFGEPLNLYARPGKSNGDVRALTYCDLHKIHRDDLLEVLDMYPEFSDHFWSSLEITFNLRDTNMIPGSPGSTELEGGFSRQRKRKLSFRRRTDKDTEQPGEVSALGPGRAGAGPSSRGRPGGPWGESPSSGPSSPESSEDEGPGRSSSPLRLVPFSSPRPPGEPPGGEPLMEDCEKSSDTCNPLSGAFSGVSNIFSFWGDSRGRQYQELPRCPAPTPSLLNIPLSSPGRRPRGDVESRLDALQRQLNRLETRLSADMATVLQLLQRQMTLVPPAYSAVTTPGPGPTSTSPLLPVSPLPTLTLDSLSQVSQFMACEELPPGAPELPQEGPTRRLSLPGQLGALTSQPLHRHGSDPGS

≈ marks a conversion by molar mass, not a printed value.

CYP3A4, sequence (P08684 whole entry): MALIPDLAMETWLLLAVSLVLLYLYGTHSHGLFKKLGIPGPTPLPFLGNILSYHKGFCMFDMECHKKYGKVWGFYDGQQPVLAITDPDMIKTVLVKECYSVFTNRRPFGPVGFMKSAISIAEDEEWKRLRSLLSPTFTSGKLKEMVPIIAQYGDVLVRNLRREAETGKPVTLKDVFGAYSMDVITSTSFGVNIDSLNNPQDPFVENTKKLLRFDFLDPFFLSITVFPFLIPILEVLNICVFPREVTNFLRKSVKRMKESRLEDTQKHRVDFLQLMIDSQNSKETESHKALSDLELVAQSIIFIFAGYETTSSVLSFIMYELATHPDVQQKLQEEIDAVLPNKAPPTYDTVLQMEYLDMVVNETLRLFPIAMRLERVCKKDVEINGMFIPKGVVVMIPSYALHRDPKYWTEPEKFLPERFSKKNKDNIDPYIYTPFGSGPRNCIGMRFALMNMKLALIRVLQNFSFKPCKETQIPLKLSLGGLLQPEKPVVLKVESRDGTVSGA
CYP2C19, sequence (P33261 whole entry): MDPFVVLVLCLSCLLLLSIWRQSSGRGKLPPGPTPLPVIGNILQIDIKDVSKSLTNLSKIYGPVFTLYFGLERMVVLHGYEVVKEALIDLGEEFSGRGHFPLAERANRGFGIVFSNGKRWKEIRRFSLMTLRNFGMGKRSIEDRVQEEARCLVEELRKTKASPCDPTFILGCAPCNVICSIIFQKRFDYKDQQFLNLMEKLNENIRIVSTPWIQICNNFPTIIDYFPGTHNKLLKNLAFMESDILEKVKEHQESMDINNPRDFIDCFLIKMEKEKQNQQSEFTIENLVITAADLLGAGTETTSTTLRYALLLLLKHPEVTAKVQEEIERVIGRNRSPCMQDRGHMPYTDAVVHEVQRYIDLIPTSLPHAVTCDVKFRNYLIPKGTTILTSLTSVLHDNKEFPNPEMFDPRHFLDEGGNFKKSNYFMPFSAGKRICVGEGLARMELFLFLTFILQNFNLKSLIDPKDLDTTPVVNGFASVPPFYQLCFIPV

For `Cn1c(Cn2ccc(C(F)(F)F)c(Oc3cccc4cnccc34)c2=O)n[nH]c1=O` [7w], the IC50 in [1] was > 50000 nM; in data set [7], > 50000 nM; in data set [8] it was 19600 nM; in data set [10] it was 26800 nM; in [13] it was 120 ± 7 nM; in data set [17], > 50000 nM. In addition, in [19], the IC50 is > 40000 nM. In addition, the “Pathological damage of six main organs (HE staining)” value in data set [2] (after 14 days) is listed as “no obvious pathological damage”. The Behavior and weight result in data set [2] (observed 14 days) was “normal behavior and weight”. Besides, the Mortality result in data set [2] (observed 14 days) is listed as “did not result in any fatalities”. Further, the half-maximal effective concentration (EC50) in [3] was 35 to 140 nM; in data set [5], 5350 ± 2150 nM; in data set [6] it was 38 ± 17 nM; in data set [9] it was 50 ± 11 nM; in [11], 71 ± 19 nM; in data set [15] (Human immunodeficiency virus 1, MT4), 22 ± 10 nM. For the same compound, the EC50 in data set [16] was 140 ± 90 nM; in [18], 49 ± 13 nM. Also, it took 274000 ± 10600 nM to reach half-maximal cytotoxicity in data set [4] (CC50). Besides, the solubility in data set [12] (pH 2, aqueous buffer) stood at 4470 µg/mL (≈ 10700 µM); in data set [12] (pH 7, aqueous buffer), 38 µg/mL (≈ 91.1 µM); in data set [12] (pH 7.4, aqueous buffer), 53 µg/mL (≈ 127 µM). The Cmax in data set [14] (iv, 1 mg/kg) stood at 456 ± 51.1 ng/mL; in data set [14] (po, 5 mg/kg), 2888 ± 9.71 ng/mL. For the same compound, the Tmax in data set [14] (iv, 1 mg/kg) worked out at 4.98 min; in [14] (po, 5 mg/kg), 25 ± 8.64 min. Moreover, the half-life is 17.4 ± 12.6 min in [14] (iv, 1 mg/kg) and 107 ± 17.4 min in data set [14] (po, 5 mg/kg). For the same compound, the AUC in data set [14] (iv, 1 mg/kg, AUC0‒t, 1.0 mg/kg (i.v.)) stood at 229 ± 45.3 ng·h/mL; in data set [14] (iv, 1 mg/kg, AUC0‒∞, 1.0 mg/kg (i.v.)), 230 ± 46 ng·h/mL; in data set [14] (po, 5 mg/kg, AUC0‒t, 5.0 mg/kg (p.o.)) it was 304 ± 24.5 ng·h/mL; in data set [14] (po, 5 mg/kg, AUC0‒∞, 5.0 mg/kg (p.o.)), 312 ± 25.3 ng·h/mL. The mean residence time MRT came to 21.1 ± 2.5 min in data set [14] (iv, 1 mg/kg, MRT0‒t, 1.0 mg/kg (i.v.)); 22 ± 28 min in data set [14] (iv, 1 mg/kg, MRT0‒∞, 1.0 mg/kg (i.v.)); 70.2 ± 9.18 min in data set [14] (po, 5 mg/kg, MRT0‒t, 5.0 mg/kg (p.o.)); 85.2 ± 8.4 min in data set [14] (po, 5 mg/kg, MRT0‒∞, 5.0 mg/kg (p.o.)). Moreover, the bioavailability in data set [14] (po, 5 mg/kg) stood at 27.1 ± 0.0219%. For the same compound, in [15] (selectivity index, the ratio of CC50/EC50, WT HIV-1), the SI was 12,497.73.

In the case of `COc1ccc2c(c1)[C@]13CCCC[C@@H]1[C@H](C2)N(C)CC3` [Dextromethorphan, reference compound], in data set [1], the IC50 stood at 48.2 nM.

(Values after PMC10692386 (Acta Pharmaceutica Sinica. B, 2023).)
